Here are results for 35 sequences from the EternaBench riboswitch data.

This series relates to MS2 coat protein. The series can be described thus: apparent Kd, MS2 coat protein; higher = weaker binding; RNA-MaP array; theophylline 2 mM where present. An outline of the steps:
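The titrant was SNAP-549-labelled MS2 coat protein, run from 0.7 or 1.5 nM in doubling steps to 3 µM. It was applied to designs transcribed by stalled E. coli RNA polymerase on Illumina sequencing-chip clusters, without ligand first and then with constant ligand, in 100 mM Tris-HCl pH 7.5, 80 mM KCl, 4 mM MgCl2, BSA, DTT, yeast tRNA and Tween-20. The apparent Kd is the median of filtered per-cluster binding-curve fits, with green signal normalised to red-channel RNA signal and control-cluster median Fmax.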

The mark [1] stands for this setting: designed as: OFF switch for theophylline, no ligand.
[2] abbreviates: ligand present: theophylline, designed as: OFF switch for theophylline.
Where [3] appears, read: designed as: ON switch for theophylline, no ligand.
Setting [4] is: ligand present: theophylline, designed as: ON switch for theophylline.

The apparent Kd is the concentration giving half-maximal binding under the conditions of the assay.

Consider “ACAUGAGGAUGGGAUACCAGAUACAUGAGGAUCACCCAUACAUGAGGAUCACCCAUGUCCGUCCCUUGGCAGCCCAACAUGAGGA”, for which the “apparent Kd” value amounted to 169 nM under setting [1] and 506 nM under setting [2]. Take “AAUAACAUGAGGAUCACCCAUGUAAAAGAUACCAGAGUGAUGAUCCUCCCUUGGCAGCUUAAUAACGCUAUUGAUUACAAUAGCG”: the “apparent Kd” value is 46.4 nM under setting [3] and 108 nM under setting [4].

As to “GAUGAACUAUUUGAUACCAGACCACAUGAGGAUCACCCAUGUGAGUUUCGUCCUUAGCCGGUCCCUUGGCAGCAAAUAGUUUAUC”, the “apparent Kd” value by setting is: under setting [1], 16.9 nM; under setting [2], 52.5 nM. As for “CCUGCGUUUCUUUUCUUUCGCAGGAAUGAUACCAGUAGGGAAACCUACCCUUGGCAGCAUGGGACAUGAGGAUCACCCAUGUUAU”, the “apparent Kd” value worked out at 350 nM under setting [3] and 55.1 nM under setting [4]. For “AGCGGAACGGAAGGGUCCCGAAAUUGUGAUACCAGCCUUGAAUCCGGCCCUUGGCAGCACAUGAGGAUCACCCAUGUACUGCGGU”, the “apparent Kd” value reads like this: under setting [1], 13 nM; under setting [2], 45 nM. Regarding “UUAUUUAUAAUGGAUACCAGUGCUGUGGCCCGGCAUCCUGACAUGAGGAUCACCCAUGUGUACCCUUGGCAGCUGUUAUGGGUUU”, under setting [1], the “apparent Kd” value was 22.6 nM. As for “UUUUUCGCGUUUGAUACCAGCAGAGUUGUUCUGGUCUGGUACAUGAGGAUCACCCAUGUCUGCCCUUGGCAGCAAACGGGAGAAG”, the “apparent Kd” value amounted to 11.5 nM under setting [1] and 14.7 nM under setting [2].

For the sequence “ACAUGAGGAUCACCCAUGUUCCUCGCCGAUACCAGUGAAGAAGAACGCCCUUGGCAGCGGAAAGAAUAUUUUGGAGAUGAGAUAU”, the “apparent Kd” value under setting [1] turned out to be 204 nM and the “apparent Kd” value under setting [2] came out at 270 nM. As to “GAGGAUCAAGUAGAUACCAGCACAUGAGGAUCACCCAUGUAAUGGUGUCCCUCAAGAACGUGCCCUUGGCAGCUACUAUCAAAAU”, the “apparent Kd” value worked out at 16.3 nM under setting [1] and 16.3 nM under setting [2]. On to “CGAAUACGAAUUGAUACCAGCAUGUUAACAUGAGGAUCACCCAUGUUAAGGAUAACAUAAUGCCCUUGGCAGCAACGUAAAUUCG”, for which the “apparent Kd” value runs as follows: under setting [3], 19.4 nM; under setting [4], 13.4 nM. As to “CAGAGCUACCGGGAUACCAGAAAUGGUAUUCCUUAAUUUCUUACAUGAGGAUCACCCAUGUUCCCUUGGCAGCUUGGUAGCUCUG”, the “apparent Kd” value under setting [1] was determined as 86.4 nM and the “apparent Kd” value under setting [2] stood at 385 nM. As for “AGUACUCGAACGGAUACCAGCCGGACAUGAGGAUCACCCAUGUCCUACCAUGUCUCGGUUGGCCCUUGGCAGCCGUUCGUGUACA”, the “apparent Kd” value under setting [3] turned out to be 83.4 nM and the “apparent Kd” value under setting [4] was determined as 234 nM.

Turning to “UAUAUAUAUAGUGAUACCAGCAGAGAAAACGUUUAUCCUAACAUGAGGAUCACCCAUGUAUGCCCUUGGCAGCGUUAUAUAUAUA”, the “apparent Kd” value was determined as 24 nM under setting [1] and 32.4 nM under setting [2]. With “GCAUGCGAUACCGAUACCAGCUACUCCAUGGCGCUCCACAUGAGGAUCACCCAUGUAAAUAGCCCUUGGCAGCGGUAUUGAGAUG”, the “apparent Kd” value by setting is: under setting [1], 22.7 nM; under setting [2], 315 nM. In the case of “ACAUGAGGAUCACCCAUGUAGUGGCACGAUACCAGCUGAUCCCGUGGCCCUUGGCAGCGUCCGGUGUGGUGCGCCGGGUUGGAGC”, the “apparent Kd” value is, setting by setting: under setting [3], 49.1 nM; under setting [4], 61.7 nM. As for “AGCGAUAUGCAUGAUACCAGCUACAUGAGGAUCACCCAUGUGCGUCAGAAAUGACUGUGUAGCCCUUGGCAGCAUAGAGCAUGUA”, the “apparent Kd” value runs as follows: under setting [1], 37.4 nM; under setting [2], 73.6 nM.

“UUUUUUAUUAUGGCGUAUCGGAAAACCGAUACCAGUACAGAAAUGUACCCUUGGCAGCGGCGUUUUACAUGAGGAUCACCCAUGU”: the “apparent Kd” value is, setting by setting: under setting [1], 13.9 nM; under setting [2], 20.1 nM. Turning to “UAUAUAUAUAUGGAUACCAGCAGAGAAAACGUUUAUCCUAACAUGAGGAUCACCCAUGUAUGCCCUUGGCAGCUGUGUAUAUAUA”, the “apparent Kd” value was found to be 22.2 nM under setting [1] and 26.8 nM under setting [2]. For the sequence “ACAUGAGGAUCACCCAUGUCUGCCACUGAUACCAGCGGAAGCCCACGCCCUUGGCAGCAGAACAUGAGGAUCACCCAUGUAGGCU”, the “apparent Kd” value under setting [3] stood at 232 nM and the “apparent Kd” value under setting [4] was determined as 198 nM. Consider “UAACAUGAGGAUCACCCAUGUAUAGUCGAUACCAGCUCAAGGGAGAGCCCUUGGCAGCGACACUGGUAUCCAUGGGUGUGGAUAC”, for which the “apparent Kd” value runs as follows: under setting [3], 82.3 nM; under setting [4], 81.3 nM. Take “CGAUCUUUCGAAAGAAGGAUCGAGUCUGAUACCAGAGACGAAAGUCUCCCUUGGCAGCAGUGCCAACAUGAGGAUCACCCAUGUA”: the “apparent Kd” value is 18.7 nM under setting [3] and 21.1 nM under setting [4]. Consider “ACAUGAGGAUCACCCAUGUCACGGCACGAUACCAGCUGAUGCGGUGGCCCUUGGCAGCGUGACGUUUGGUCCCGCGGAUGACACG”, for which the “apparent Kd” value is 200 nM under setting [3] and 117 nM under setting [4]. Consider “UUUGAUAUGACAGAUACCAGCGUGUUGUUGAACAUGAGGAUCACCCAUGUAGUGAUCAAGCGCCCUUGGCAGCUGGUGUGUUAGG”, for which the “apparent Kd” value under setting [3] is 125 nM and the “apparent Kd” value under setting [4] is 82.7 nM. Turning to “UUAGAUAUGACAGAUACCAGCGUGUUAUAAAACAUGAGGAUCACCCAUGUAGUGAUCGAGCGCCCUUGGCAGCUGGUGUGUUUGG”, the “apparent Kd” value by setting is: under setting [3], 69.6 nM; under setting [4], 208 nM. Turning to “ACGUCCGGAUUAAUCGUGGGCAUGGUCGAUACCAGUAUUUUAAUCUACCCUUGGCAGCGACAUGAGGAUCACCCAUGUGCGAUGA”, the “apparent Kd” value reads like this: under setting [1], 16.7 nM; under setting [2], 30.9 nM.

In the case of “ACUAGUUGUGCAGAUACCAGACAUGAGGAUCACCCAUGUUUGGGAUCUUCGGAUCUUCCUGUCCCUUGGCAGCUGUACAUCUAGA”, the “apparent Kd” value by setting is: under setting [1], 85 nM; under setting [2], 22.5 nM. For “ACAUGAGGAUCACCCAUGUCAAGGCACGAUACCAGCUGAUCCGGUGGCCCUUGGCAGCGUCACGUUUGGUCCCGCGGAUGACACG”, the “apparent Kd” value runs as follows: under setting [3], 64.7 nM; under setting [4], 108 nM. The like results for “AUCGUACCUGGUGAUACCAGCAAGUGAUUAUAACAUGAGGAUCACCCAUGUAAUCAGUGAUGCCCUUGGCAGCAUAAUCGGUACA” were, in that order, 26.3 nM and 21.3 nM.

“GGGUAUGAUCCGGAUACCAGCGAACAUGAGGAUCACCCAUGUGACCUAAGAUAGGCUAAACGCCCUUGGCAGCCGAGAUUGCGUU”: the “apparent Kd” value by setting is: under setting [3], 48.4 nM; under setting [4], 31.5 nM. For “AACAAUGCACAUGAGGAUCACCCAUGUGAUACCAGCCGCAACAUAGGCCCUUGGCAGCAUGUGGGUAUAGAACGAUUUGGCUGAA”, the “apparent Kd” value runs as follows: under setting [1], 45.9 nM; under setting [2], 78.3 nM.

Regarding “ACCUCACUCUCUGAUACCAGCUAACAACAUGAGGAUCACCCAUGUCAGACUUGUAUUGAUAGCCCUUGGCAGCAGAGGUAACUGC”, the “apparent Kd” value under setting [1] came out at 16.2 nM and the “apparent Kd” value under setting [2] was found to be 31.3 nM.

As for “AUGUCGUUGAAUAUAGCGGCUUGGUGUGAUACCAGAAUGAUCUAAUUCCCUUGGCAGCAUUACAUGAGGAUCACCCAUGUUUAGG”, the “apparent Kd” value was found to be 25.2 nM under setting [3] and 29.2 nM under setting [4].

Take “GUAUGGAAACAUACUAGGGUAUCAUGAGAUACCAGUACAGAAAUGUACCCUUGGCAGCUCAAGCAUACAUGAGGAUCACCCAUGU”: the “apparent Kd” value runs as follows: under setting [1], 16.4 nM; under setting [2], 27.1 nM. Take “CAGCACAUGAGGAUCACCCAUGUGAGGGAUACCAGCUCAGGCGUGGGCCCUUGGCAGCUCUCUGGCUGACGAAAGUCAGCCUGUG”: the “apparent Kd” value was found to be 13.2 nM under setting [3] and 16.7 nM under setting [4]. Take “AGCGAUAUGCAUGAUACCAGCUACAUGAGGAUCACCCAUGUACGUCAGUAAUGACUGUGUAGCCCUUGGCAGCAUAGAGCAUGUA”: the “apparent Kd” value by setting is: under setting [1], 25.5 nM; under setting [2], 33 nM.
